Laboratory results taken from ChEMBL document CHEMBL5096188, “Quinolinonyl Non-Diketo Acid Derivatives as Inhibitors of HIV-1 Ribonuclease H and Polymerase Functions of Reverse Transcriptase” (J Med Chem, 2021).
Active and inactive are the calls of the source. The rule behind the calls is not given here.

Molecular target: T1, Human immunodeficiency virus type 1 reverse transcriptase (Human immunodeficiency virus 1, UniProt Q72547)
Assay: Inhibition of recombinant His-tagged wild-type HIV-1 group M subtype B BH10 reverse transcriptase-associated RNase H activity harboring p66/p51 hetrodimer expressed in Escherichia coli M15 using GTTTTCTTTTCCCCCCTGAC-30 fluorescein/50-CAAAAGAAAAGGGGGGACUG-30 Dabcyl RNA/DNA template-primer as substrate incubated for 1 hr by multilabel counter plate reader analysis
Details: not given
Method in brief: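 His-tagged p66/p51 RT was expressed in E. coli M15, with mutations placed in p66 by site-directed mutagenesis. The mix held 50 mM Tris HCl pH 7.8, 6 mM MgCl2, 1 mM DTT, 80 mM KCl, 250 nM fluorescein/Dabcyl RNA/DNA hybrid and serial compound dilutions, with no preincubation. Reactions were started with enzyme (wt, R448A, K451A 20 ng; K540A 40 ng; N474A 500 ng), run 1 h at 37 °C and read at 490/528 nm. Duplicates were repeated at least twice; IC50 is mean ± SD.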

SMILES | IC50
CCOC(=O)c1cn(Cc2ccc(F)cc2)c2ccc(OCCCN(C)C)cc2c1=O | > 100 µM
CCOC(=O)c1cn(Cc2ccc(F)cc2)c2ccc(OCc3ccc(-c4ccccc4)cc3)cc2c1=O | > 100 µM
COc1ccc2c(c1)c(=O)c(C(=O)O)cn2Cc1ccc(F)cc1 | > 100 µM
CCOC(=O)c1cn(Cc2ccc(F)cc2)c2ccc(OC)cc2c1=O | > 100 µM
CCOC(=O)c1cn(Cc2ccc(F)cc2)c2ccc(S(C)(=O)=O)cc2c1=O | > 100 µM
O=C(O)c1cn(Cc2ccc(F)cc2)c2ccccc2c1=O | > 100 µM
CCOC(=O)c1cn(Cc2ccc(F)cc2)c2ccc(O)cc2c1=O | > 100 µM
O=C(O)c1cn(Cc2ccc(F)cc2)c2ccc(C(F)(F)F)cc2c1=O | > 100 µM
CCOC(=O)c1cn(Cc2ccc(F)cc2)c2ccc(C#N)cc2c1=O | > 100 µM
N#Cc1ccc2c(c1)c(=O)c(C(=O)O)cn2Cc1ccc(F)cc1 | > 100 µM

Molecular target: T1, Human immunodeficiency virus type 1 reverse transcriptase
Assay: Inhibition of HIV-1 reverse transcriptase associated RNA-dependent DNA polymerase activity using poly(A)-oligo(dT) as template/primer incubated for 30 mins by multilabel counter plate reader analysis
Details: not given

SMILES | IC50
O=C(/C=C/c1ccc2c(c1)c(=O)c(C(=O)O)cn2Cc1ccc(F)cc1)c1ccccc1 | > 100 µM

Molecular target: Human immunodeficiency virus type 1 integrase (Human immunodeficiency virus 1, UniProt Q7ZJM1)
Assay: Inhibition of recombinant His-tagged HIV-1 NL4-3 integrase expressed in Escherichia coli BL21 pLys using GTGTGGAAAATCTCTAGCA/ACTGCTAGAGATTTTCCACAC as DNA substrate incubated for 2 hrs by densitometric analysis
Details: not given

Human immunodeficiency virus type 1 integrase, sequence (Q7ZJM1 whole entry): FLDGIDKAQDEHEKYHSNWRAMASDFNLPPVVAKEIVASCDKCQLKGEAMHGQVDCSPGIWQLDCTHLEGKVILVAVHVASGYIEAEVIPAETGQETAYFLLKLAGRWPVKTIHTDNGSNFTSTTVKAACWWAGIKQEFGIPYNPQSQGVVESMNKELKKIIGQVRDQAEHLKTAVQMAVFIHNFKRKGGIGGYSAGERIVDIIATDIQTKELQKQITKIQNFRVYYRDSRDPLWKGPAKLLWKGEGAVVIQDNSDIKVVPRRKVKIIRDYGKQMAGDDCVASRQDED

IC50 | SMILES
> 100 µM | CCOC(=O)c1cn(Cc2ccc(F)cc2)c2ccc(C(C)=O)cc2c1=O
> 250 µM | O=C(O)c1cn(Cc2ccc(F)cc2)c2ccc(OCc3ccc(-c4ccccc4)cc3)cc2c1=O
> 100 µM | O=C(O)c1cn(Cc2ccc(F)cc2)c2ccc(OCc3cccc(Cl)c3Cl)cc2c1=O
> 100 µM | CC(=O)c1ccc2c(c1)c(=O)c(C(=O)O)cn2Cc1ccc(F)cc1
> 100 µM | O=C(O)c1cn(Cc2ccc(F)cc2)c2ccc(OCc3cccc4ccccc34)cc2c1=O
> 100 µM | O=C(O)c1cn(Cc2ccc(F)cc2)c2ccc(OCc3ccc4c(c3)OCO4)cc2c1=O
> 100 µM | CCOC(=O)/C=C/C(=O)/C=C/c1cccn1Cc1ccccc1Cl

Test system: not listed separately
Assay: Selectivity index, ratio of CC50 for cytotoxicity against human HeLa-CD4-LTR-beta-gal cells to EC50 for antiviral activity against HIV 1 infected in human HeLa-CD4-LTR-beta-gal cells
Format: toxicity, cell-based
Details: read-out: Ratio CC50/EC50
Method in brief: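 Selectivity index is CC50/EC50. Both values come from HeLa-CD4-LTR-β-gal cells at 24 h. EC50 is from β-galactosidase readout after infection with in-house HIV-1 (H9-laï coculture). CC50 is from the CellTiter 96 AQueous One proliferation assay.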

SMILES | selectivity ratio
CCOC(=O)/C=C/C(=O)/C=C/c1cccn1Cc1ccccc1Cl | > 13.7

Test system: not listed separately
Assay: Metal chelating activity assessed as Mg2+-compound complex formation at 3.8 x 10^-5M by UV-visible spectrophotometric titration analysis
Details: dose 3.8 10^-5M
Method in brief: (§1)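 Compound in absolute ethanol, titrated with MgCl2 stock solutions (4 10–5 to 0.2 M, diluted in ethanol). UV–vis spectra were recorded from 230 to 370 or 600 nm against ethanol in a 1 cm quartz cuvette, in triplicate. Stoichiometry was found by Job's method using equimolar metal/ligand mixtures. ΔA was plotted against ligand mole fraction, and the maximum was located by linear regression.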

Activity | SMILES
Active | O=C(O)c1cn(Cc2ccc(F)cc2)c2ccc(OCc3cccc4ccccc34)cc2c1=O

Test system: not listed separately
Assay: Metal chelating activity assessed as Mg2+-compound complex formation at 4.1 x 10^-5 M by UV-visible spectrophotometric titration analysis
Details: dose 4.1 10^-5M
Method in brief: as §1

Activity | SMILES
Active | CCOC(=O)c1cn(Cc2ccc(F)cc2)c2ccc(OCc3cccc4ccccc34)cc2c1=O
